Source: PubChem BioAssay
Compounds with a hit are over-represented: about 3.5% of the library has one in this group of screens.
MrgX1 PAM: human MrgX1 positive allosteric modulation, primary screen; MrgX1-HEK293, Fluo-4 calcium flux, FDSS; hits give high values; B-score at 10 µM; 0.63% of 310,000 active;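 active = plate-corrected calcium response at least 3 library SD above typical, normal starting fluorescence, not activating the receptor alone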;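 also: compound read alongside a low EC10 to EC30 dose of BAM8-22 agonist; peak minus trough fluorescence over baseline measured at the second addition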
RGS4 block: inhibitors of human RGS4. P49798. HEK293 M3R/RGS4 inducible, Fluo-4 calcium flux; hits give high values; triggered by carbachol at its EC20. B-score at 10 µM. 0.45% of 310,000 active;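 active = B-score, a plate-corrected calcium signal, over three deviations above library mean, with baseline fluorescence within five deviations of library mean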;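 also: RGS4 expression induced by doxycycline in cells with stable M3 receptor; B-score is computed from the integrated fluorescence ratio over baseline after carbachol; higher B-score means a larger calcium signal and so more RGS4 inhibition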
Target sequence (P49798 whole entry, looked up): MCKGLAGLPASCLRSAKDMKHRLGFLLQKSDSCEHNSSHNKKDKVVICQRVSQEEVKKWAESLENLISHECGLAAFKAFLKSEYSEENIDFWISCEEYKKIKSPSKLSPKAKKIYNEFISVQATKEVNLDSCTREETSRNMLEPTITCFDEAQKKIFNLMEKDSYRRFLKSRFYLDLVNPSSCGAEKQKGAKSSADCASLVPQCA
RGS4 pot: RGS4 potentiation or activation | HEK293 M3R/inducible RGS4, carbachol calcium flux Fluo4; hits give low values | B-score at 10 µM | 0.92% of 310,000 active | AID 463111;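 active = B-score of the integrated calcium signal more than 4 SD below the library mean, with starting fluorescence not abnormally high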;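 also: negative B-score means reduced calcium response which marks RGS4 activation or potentiation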
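Reagent: ECmax carbachol challenge; Test system: M3R-expressing HEK293 line, RGS4 induced by doxycycline; Schedule: overnight RGS4 induction, 30 min dye load 37 °C, 20 min compound RT; Detection: calcium dye Fluo4 fluorescence; Read-out: Agonist-evoked peak-minus-minimum fluorescence over baseline, integrated ratio, B score.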
MrgX1 ag: agonists of human MrgX1 receptor | Q96LB2 | MrgX1-HEK293 cells, Fluo-4 calcium fluorescence, agonist mode; hits give high values | B-score at 10 µM | 0.44% of 310,000 active | AID 588627;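 active = calcium response B-score plate-corrected fluorescence ratio at least 3 library SD, with starting fluorescence B-score inside 5 SD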
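Material: HEK293 cells stably expressing human MrgX1 receptor | Quantity: 15,000 cells per well | Times: Cells plated overnight, dye loaded 0.5 h 37 °C, 0.5 h room temperature | Measured by: Kinetic Fluo-4 NW fluorescence of intracellular calcium | Control set: Positive and negative controls per plate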
MrgX1 antagonist: blocks BAM8-22 activation of human MrgX1 receptor; Q96LB2; MRGX1-HEK293 calcium flux, Fluo-4, BAM8-22 antagonism; hits give low values; B-score at 10 µM; 1.3% of 310,000 active;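 active = calcium-response B-score plate-corrected more than 3 library SD below zero, starting fluorescence within 5 deviations, no agonist response on first addition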;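 also: peak minus trough fluorescence over baseline after final BAM8-22 challenge near maximal dose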
MrgX1 ag reconf: confirmation of human MrgX1 receptor agonists. shares compounds with MrgX1 ag. MrgX1-HEK293, Fluo-4 calcium fluorescence, FDSS. activation, % at 10 µM. 78% of 600 active. AID 602412;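 active = calcium signal rise, corrected for plate position, at least 3 library SD high, with starting brightness within 5 such deviations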
HEK293 Ca flux: MrgX1 antagonist counter-screen hit in parental HEK293 cells. shares compounds with MrgX1 antagonist. Fluo-4 calcium fluorescence, FDSS. fluorescence ratio F(max-min)/F0 at 10 µM. 2% of 4,000 active. AID 624111;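 active = duplicate-averaged calcium fluorescence ratio at least three times the standard deviation of buffer wells, a nonspecific response in parental cells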
HEK293 Ca counter: MrgX1 allosteric activator counter-screen hit in parental HEK293 cells. 0.4% of 4,000 active. parental HEK293 calcium flux, Fluo-4 fluorescence ratio; hits give high values. shares compounds with MrgX1 antagonist. AID 624114. fluorescence ratio F(max-min)/F0 at 10 µM;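 active = calcium fluorescence ratio, averaged over duplicates, at least 3 SD of the buffer-well ratio, meaning a nonspecific response in receptor-free cells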;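 also: untransfected parental HEK293 lacking MrgX1 used as counterscreen for MrgX1 allosteric activators; fluorescence change taken during the second addition on a kinetic imager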
HEK293 Ca cntr2: activity in parental HEK293 cells lacking MrgX1 receptor; 8.7% of 4,000 active; Fluo-4 calcium fluorescence (FDSS); hits give high values; fluorescence ratio F(max-min)/F0 at 10 µM; shares compounds with MrgX1 antagonist;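 active = calcium fluorescence ratio at least three times the spread of buffer wells, meaning a non-specific response in parental cells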
An asterisk follows results filed as active; i = inactive; . = no result shown.

SMILES | MrgX1 PAM | RGS4 block | RGS4 pot | MrgX1 ag | MrgX1 antagonist | MrgX1 ag reconf | HEK293 Ca flux | HEK293 Ca counter | HEK293 Ca cntr2
Cc1ccc(-c2noc(CCC(=O)NCCN3CCc4ccccc4C3)n2)cc1 | i | i | i | i | i | . | . | . | .
COc1cc(NS(=O)(=O)c2ccc(NC(C)=O)cc2)nc(OC)n1 | i | i | i | i | i | . | . | . | .
Cc1cccc([C@@H]2[C@@H]3C(=O)N(Cc4ccccc4)C(=O)[C@@H]3[C@]3(C)C(=O)N(c4cccc(Cl)c4)C(=O)N23)c1 | i | i | i | i | i | . | . | . | .
Cc1occc1C(=O)N(C)Cc1nc(-c2ccccc2)no1 | i | i | i | i | i | . | . | . | .
CC(=Nc1ccc(C)cc1)c1sc2ccccc2c1O | i | i | i | i | i | . | . | . | .
ClCc1nc2ccccc2c2ccccc12 | i | i | i | 44* | i | 88%* | i | i | i
CC(=O)c1cccc(S(=O)(=O)NC2CCCCCC2)c1 | i | i | i | i | i | . | . | . | .
Cc1[nH]n(-c2ccccc2)c(=O)c1N=Nc1nccs1 | i | i | i | 66* | i | 261%* | i | i | 51*
O=c1c2cc(Br)ccc2nc(-c2ccc(Cl)cc2)n1O | i | i | i | 143* | i | 661%* | i | i | 129*
Cc1[nH]c2ccccc2c1-c1nc(N)sc1C | i | i | i | 38* | i | i | i | i | i
Nc1nc2ccccc2n1CCOc1ccc(F)cc1 | i | i | i | 41* | i | 134%* | i | i | i
O=C(CNCC1CCCCC1)Nc1ccc(OC(F)(F)F)cc1 | i | i | i | 106* | i | 416%* | i | i | 52*
CCCC(CCC(=O)NC1CCCCC1)C(=O)O (stereo not drawn) | i | i | i | i | i | . | . | . | .
COc1ccc(S(=O)(=O)N2CCc3ccccc32)cc1C(=O)N(CC(C)C)C1CCS(=O)(=O)C1 (stereo not drawn) | i | i | i | i | i | . | . | . | .
NCCC(=O)N1c2ccccc2Sc2ccccc21 | i | i | i | i | i | . | . | . | .
O=C1CC(O)(C(F)(F)F)Oc2c1ccc1ccccc21 (stereo not drawn) | i | i | i | 90* | i | 565%* | i | i | 103*
CCOC(=O)CCNC(=O)N1CCCC(N2CCN(c3ccc(OC)cc3)CC2)C1 (stereo not drawn) | i | i | i | i | i | . | . | . | .
COCC(C)n1c(SCC(=O)N(C)C2CCS(=O)(=O)C2)nc2ccccc2c1=O (stereo not drawn) | i | i | i | i | i | . | . | . | .
O=C(Nc1nnc(-c2ccccn2)o1)c1cccc(Br)c1 | i | i | i | 29* | i | 111%* | i | i | i
Cc1ccc2nc(SCC(=O)O)nc(C)c2c1 | i | i | i | i | i | . | . | . | .
COc1ccc(NC(=O)C2(c3ccccc3)CCCC2)cc1 | i | i | i | i | i | . | . | . | .
CC(C)CCNc1nc(-c2ccco2)c2c(c1C#N)CCCC2 | i | i | i | 27* | i | i | i | i | i
O=C1Cc2ccccc2Sc2c(OCCN3CCCCC3)cccc21 | i | i | i | 27* | i | 203%* | i | i | i
